pIC50: −log10 of the molar value.
Columns and labels:
HCT-116 = assay: Cytotoxicity against human HCT116 cells assessed as cell viability by WST-1 reduction assay; format: cell-based
How it was run: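 Cytotoxicity was measured in an HCT-116 cell proliferation assay as reduction of WST-1 reagent. Values are the mean of at least three experiments.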

[1] = molecular target: c-Jun N-terminal kinase, JNK (Homo sapiens, UniProt P45983+P53779+P45984); assay: Inhibition of JNK in human SW1353 cells assessed as inhibition of TNFalpha-induced c-Jun phosphorylation incubated for 30 mins prior to TNFalpha induction measured after 20 mins; format: cell-based
How it was run: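 SW1353 cells were stimulated with TNFa, and the read-out was inhibition of phosphorylation of the downstream substrate c-Jun. Values are the mean of at least three experiments.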

[2] = molecular target: Cyclin-dependent kinase 2/cyclin E1 (Homo sapiens, UniProt P24941); assay: Inhibition of human recombinant CDK2/GST-tagged cyclin E expressed in baculovirus infected insect cells assessed as inhibition of 6XHis-tagged retinoblastoma protein (386 to 928) phosphorylation after 30 mins by scintillation counting analysis in presence of [gamma-33P]-ATP
How it was run: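 CDK2 activity was measured as phosphorylation of a 6-histidine-tagged truncated retinoblastoma protein (amino acids 386–928) using [γ-33P]ATP.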

Homo sapiens = species: Homo sapiens; assay: Selectivity ratio of IC50 for human JNK2 to IC50 for human JNK1
How it was run: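 JNK1 and JNK2 activities were each measured as phosphorylation of GST-ATF2 (19–96) with [γ-33P]ATP, and IC50s were determined for each enzyme. The ratio is JNK2 IC50 over JNK1 IC50. IC50s are the mean of at least three experiments.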

[3] = molecular target: Mitogen-activated protein kinase 8 (Homo sapiens, UniProt P45983)
[4] = molecular target: T1, Mitogen-activated protein kinase 9 (Homo sapiens, UniProt P45984)
Target sequence in this assay (P45984 whole entry): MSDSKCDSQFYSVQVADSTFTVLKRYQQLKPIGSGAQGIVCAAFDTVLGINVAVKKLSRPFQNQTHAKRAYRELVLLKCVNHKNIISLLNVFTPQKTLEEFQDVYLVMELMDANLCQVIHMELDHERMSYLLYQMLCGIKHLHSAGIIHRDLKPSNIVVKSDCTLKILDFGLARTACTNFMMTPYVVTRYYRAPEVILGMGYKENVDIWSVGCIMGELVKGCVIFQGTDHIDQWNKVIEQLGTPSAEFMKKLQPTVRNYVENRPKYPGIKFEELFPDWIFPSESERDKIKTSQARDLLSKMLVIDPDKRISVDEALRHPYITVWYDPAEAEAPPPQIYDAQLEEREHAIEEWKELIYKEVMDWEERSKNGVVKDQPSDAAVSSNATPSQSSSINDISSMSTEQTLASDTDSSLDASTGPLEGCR

[5] = Clearance in human liver microsomes; format: ADME, Microsome; conditions: read-out: CLH
How it was run: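 Intrinsic clearance was measured in vitro in human liver microsomes and expressed per mg microsomal protein.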

[6] = molecular target: T1, Mitogen-activated protein kinase 9; assay: Ratio of IC50 for human JNK2 in presence of human serum to IC50 for human JNK2 in absence of human serum
Target sequence in this assay (P45984 whole entry, looked up): as the sequence (P45984 whole entry) above

Cytochrome P450 2C9 = Cytochrome P450 2C9 (Homo sapiens, UniProt P11712); assay: Inhibition of CYP2C9 (unknown origin); format: ADME
[7] = molecular target: Cyclin-dependent kinase 4/cyclin D1 (Homo sapiens, UniProt P11802); assay: Inhibition of human recombinant human GST-tagged CDK4/cyclin D1 expressed in baculovirus infected insect cells assessed as inhibition of 6XHis-tagged retinoblastoma protein (386 to 928) phosphorylation after 30 mins by scintillation counting analysis in presence of [gamma-33P]-ATP
[8] = molecular target: Mitogen-activated protein kinase 10 (Homo sapiens, UniProt P53779); assay: Inhibition of human JNK3 assessed as inhibition of GST-tagged ATF2 (19 to 96) phosphorylation incubated for 10 mins prior to substrate addition measured after 30 mins by scintillation counting analysis in presence of [gamma-33P]-ATP
[9] = molecular target: Cyclin-dependent kinase 1/cyclin B1 (Homo sapiens, UniProt P06493); assay: Inhibition of human recombinant human CDK1/GST-tagged cyclin B expressed in baculovirus infected insect cells assessed as inhibition of 6XHis-tagged retinoblastoma protein (386 to 928) phosphorylation after 30 mins by scintillation counting analysis in presence of [gamma-33P]-ATP
MAP kinase p38 = MAP kinase p38 (Homo sapiens, UniProt O15264+Q15759+Q16539+P53778); assay: Inhibition of p38 (unknown origin); format: protein assay

Mitogen-activated protein kinase 8, sequence (P45983 whole entry): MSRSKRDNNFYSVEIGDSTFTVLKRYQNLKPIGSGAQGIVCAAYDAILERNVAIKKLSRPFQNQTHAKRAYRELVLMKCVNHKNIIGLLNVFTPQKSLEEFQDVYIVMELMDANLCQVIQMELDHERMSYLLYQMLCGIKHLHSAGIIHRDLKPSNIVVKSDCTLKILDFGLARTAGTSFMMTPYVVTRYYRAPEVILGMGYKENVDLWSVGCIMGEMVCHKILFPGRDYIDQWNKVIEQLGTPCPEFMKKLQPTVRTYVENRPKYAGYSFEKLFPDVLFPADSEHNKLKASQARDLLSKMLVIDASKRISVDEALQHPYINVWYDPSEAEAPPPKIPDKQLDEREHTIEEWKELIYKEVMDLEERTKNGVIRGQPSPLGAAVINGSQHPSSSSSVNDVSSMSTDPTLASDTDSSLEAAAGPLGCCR
Mitogen-activated protein kinase 10, sequence (P53779 whole entry): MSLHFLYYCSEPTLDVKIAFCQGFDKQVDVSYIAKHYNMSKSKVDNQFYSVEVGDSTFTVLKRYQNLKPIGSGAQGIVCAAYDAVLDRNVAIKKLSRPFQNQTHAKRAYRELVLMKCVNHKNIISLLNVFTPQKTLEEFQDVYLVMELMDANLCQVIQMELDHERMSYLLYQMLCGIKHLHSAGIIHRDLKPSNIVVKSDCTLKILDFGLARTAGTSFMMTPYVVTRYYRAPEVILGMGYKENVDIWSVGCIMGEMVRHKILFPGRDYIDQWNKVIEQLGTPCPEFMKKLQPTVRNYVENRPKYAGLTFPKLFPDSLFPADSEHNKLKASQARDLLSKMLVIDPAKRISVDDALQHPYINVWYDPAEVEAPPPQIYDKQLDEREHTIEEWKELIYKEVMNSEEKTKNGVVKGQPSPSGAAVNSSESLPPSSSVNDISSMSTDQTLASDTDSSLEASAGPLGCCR
Cyclin-dependent kinase 4/cyclin D1, sequence (P11802 whole entry): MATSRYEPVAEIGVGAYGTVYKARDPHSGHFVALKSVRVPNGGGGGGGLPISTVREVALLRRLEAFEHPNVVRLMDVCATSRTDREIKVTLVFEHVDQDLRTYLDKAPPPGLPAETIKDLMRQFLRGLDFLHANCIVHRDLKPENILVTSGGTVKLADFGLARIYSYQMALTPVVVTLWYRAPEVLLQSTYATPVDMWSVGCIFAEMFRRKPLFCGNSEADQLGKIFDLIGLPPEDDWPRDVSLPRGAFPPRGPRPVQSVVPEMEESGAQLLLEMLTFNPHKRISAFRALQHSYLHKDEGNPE
Cyclin-dependent kinase 4/cyclin D1, sequence (P24385 whole entry, further chain): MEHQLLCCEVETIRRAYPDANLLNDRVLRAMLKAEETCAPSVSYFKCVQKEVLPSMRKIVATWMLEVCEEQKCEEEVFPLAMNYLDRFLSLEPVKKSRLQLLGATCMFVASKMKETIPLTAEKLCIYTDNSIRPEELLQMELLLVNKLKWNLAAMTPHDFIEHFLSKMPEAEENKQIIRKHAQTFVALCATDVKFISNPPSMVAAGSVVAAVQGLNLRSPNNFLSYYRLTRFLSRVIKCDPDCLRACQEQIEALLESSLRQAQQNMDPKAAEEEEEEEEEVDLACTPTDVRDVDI
Cyclin-dependent kinase 1/cyclin B1, sequence (P06493 whole entry): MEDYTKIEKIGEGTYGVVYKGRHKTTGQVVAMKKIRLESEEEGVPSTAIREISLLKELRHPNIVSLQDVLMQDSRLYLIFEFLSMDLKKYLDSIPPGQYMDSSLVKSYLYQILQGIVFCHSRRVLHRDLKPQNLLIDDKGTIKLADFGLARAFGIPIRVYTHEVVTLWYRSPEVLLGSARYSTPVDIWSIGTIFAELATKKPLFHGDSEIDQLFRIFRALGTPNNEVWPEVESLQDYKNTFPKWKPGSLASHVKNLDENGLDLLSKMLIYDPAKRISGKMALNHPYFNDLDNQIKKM
Cyclin-dependent kinase 1/cyclin B1, sequence (P14635 whole entry, further chain): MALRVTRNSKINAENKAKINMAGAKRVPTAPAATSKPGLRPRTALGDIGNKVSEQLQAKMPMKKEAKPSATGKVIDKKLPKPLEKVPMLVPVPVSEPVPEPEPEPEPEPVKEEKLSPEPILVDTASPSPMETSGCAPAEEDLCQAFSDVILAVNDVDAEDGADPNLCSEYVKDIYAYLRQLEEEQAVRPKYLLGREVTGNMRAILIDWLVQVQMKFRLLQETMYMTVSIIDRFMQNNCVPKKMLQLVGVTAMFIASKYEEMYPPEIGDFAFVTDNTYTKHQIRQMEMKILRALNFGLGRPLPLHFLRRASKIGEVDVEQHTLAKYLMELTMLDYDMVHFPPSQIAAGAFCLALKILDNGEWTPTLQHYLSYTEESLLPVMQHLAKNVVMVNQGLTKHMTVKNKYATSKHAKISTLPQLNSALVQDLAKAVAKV
Cytochrome P450 2C9, sequence (P11712 whole entry): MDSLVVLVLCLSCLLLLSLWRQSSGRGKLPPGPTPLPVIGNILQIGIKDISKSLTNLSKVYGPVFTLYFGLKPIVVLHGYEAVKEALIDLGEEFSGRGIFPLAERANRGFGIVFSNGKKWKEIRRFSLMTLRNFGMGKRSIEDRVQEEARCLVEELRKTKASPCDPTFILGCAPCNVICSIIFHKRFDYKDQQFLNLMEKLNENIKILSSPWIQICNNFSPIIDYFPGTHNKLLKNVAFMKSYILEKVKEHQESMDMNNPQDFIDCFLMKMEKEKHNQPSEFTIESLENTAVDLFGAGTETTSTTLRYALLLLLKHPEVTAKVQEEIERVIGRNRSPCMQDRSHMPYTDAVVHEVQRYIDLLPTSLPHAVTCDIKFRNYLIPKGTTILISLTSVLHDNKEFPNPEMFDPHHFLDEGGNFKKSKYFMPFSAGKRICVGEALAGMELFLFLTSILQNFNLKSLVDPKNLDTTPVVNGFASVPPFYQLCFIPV

| IC50 [1] [nM] | pIC50 [2] | Ratio IC50 (Homo sapiens) | pIC50 [3] | pIC50 [4] | microsomal CLint [5] [µL/min/mg] | Ratio IC50 [6] | pIC50 (Cytochrome P450 2C9) | pIC50 [7] | pIC50 [8] | pIC50 [9] | IC50 (MAP kinase p38) [nM] | Structure (SMILES) | pIC50 (HCT-116) |
| --- | --- | --- | --- | --- | --- | --- | --- | --- | --- | --- | --- | --- | --- |
| 4900 | 5.77 | 4 | 7.72 | 7.12 | – | – | – | – | – | – | – | CN(C)S(=O)(=O)N[C@H]1CC[C@H](Nc2nccc(-n3nnc4ccccc43)n2)CC1 | 4.66 |
| 1400 | – | – | 7.80 | 7.29 | 283 | 4.2 | – | – | – | – | – | CS(=O)(=O)CCCOc1cccc2c1ccn2-c1ccnc(N[C@H]2CC[C@H](C(=O)N3CCC(F)(F)CC3)CC2)n1 | – |
| 1100 | – | – | 8.01 | 7.33 | 19 | 2.6 | – | – | – | – | – | CS(=O)(=O)CCCOc1cccc2c1ccn2-c1ccnc(N[C@H]2CC[C@H](C(=O)N3CC[C@@H](O)C3)CC2)n1 | – |
| 590 | – | – | 7.85 | 7.19 | 175 | 2.5 | – | – | – | – | – | CS(=O)(=O)CCCOc1cccc2c1ccn2-c1ccnc(N[C@H]2CC[C@H](C(=O)N3CC[C@@H](F)C3)CC2)n1 | – |
| 12000 | – | – | 6.24 | 5.92 | – | – | – | – | – | – | – | O[C@H]1CC[C@H](Nc2nccc(-c3nnc4ccccn34)n2)CC1 | – |
| – | 5.57 | 4 | 7.00 | 6.41 | – | – | – | – | – | – | – | c1ccc2c(c1)nnn2-c1ccnc(NC2CCCCC2)n1 | – |
| 350 | – | – | 8.40 | 7.57 | – | 6.3 | – | – | – | – | – | CC(C)(O)[C@H]1CC[C@H](Nc2nccc(-n3ccc4c(OCCCS(C)(=O)=O)cccc43)n2)CC1 | – |
| 1100 | – | – | 7.25 | 6.61 | – | 17 | – | – | – | – | – | CS(=O)(=O)NCCCOc1cccc2c1cnn2-c1ccnc(N[C@H]2CC[C@H](O)CC2)n1 | – |
| 1500 | 6.24 | 4 | 7.41 | 6.64 | – | – | 7.41 | – | – | – | – | CC(=O)N[C@H]1CC[C@H](Nc2nccc(-n3nnc4ccccc43)n2)CC1 | 4.80 |
| 240 | – | – | 8.40 | 7.68 | – | 18 | – | – | – | – | – | CC(C)(O)[C@H]1CC[C@H](Nc2nccc(-n3ncc4c(OCCCS(C)(=O)=O)cccc43)n2)CC1 | – |
| 580 | – | – | 7.85 | 7.24 | 609 | 4.6 | – | – | – | – | – | CCN(CC)C(=O)[C@H]1CC[C@H](Nc2nccc(-n3ccc4c(OCCCS(C)(=O)=O)cccc43)n2)CC1 | – |
| 1400 | – | – | 8.33 | 7.55 | 141 | 2.9 | – | – | – | – | – | COC1CCN(C(=O)[C@H]2CC[C@H](Nc3nccc(-n4ccc5c(OCCCS(C)(=O)=O)cccc54)n3)CC2)CC1 | – |
| 980 | – | – | 7.48 | 6.82 | – | 4 | – | – | – | – | – | CS(=O)(=O)CCOc1cccc2c1cnn2-c1ccnc(N[C@H]2CC[C@H](O)CC2)n1 | – |
| 960 | – | – | 7.62 | 6.86 | – | 28 | – | – | – | – | – | OCCCOc1cccc2c1cnn2-c1ccnc(N[C@H]2CC[C@H](O)CC2)n1 | – |
| 1300 | 6.52 | 4 | 7.62 | 7.01 | – | – | – | 6.04 | 6.94 | 5.82 | > 10000 | CS(=O)(=O)N[C@H]1CC[C@H](Nc2nccc(-n3nnc4ccccc43)n2)CC1 | 5.64 |
| 2000 | – | – | 7.47 | 6.71 | – | 5.7 | – | – | – | – | – | OCC(O)COc1cccc2c1cnn2-c1ccnc(N[C@H]2CC[C@H](O)CC2)n1 (stereo partly specified) | – |
| > 30000 | – | – | 7.92 | 7.10 | – | 147 | – | – | – | – | – | CCCOc1cccc2c1cnn2-c1ccnc(N[C@H]2CC[C@H](O)CC2)n1 | – |
| – | – | – | 6.11 | 5.54 | – | – | – | – | – | – | – | O[C@H]1CC[C@H](Nc2nccc(N3CCc4ccccc43)n2)CC1 | – |
| 8200 | – | – | 6.85 | 6.14 | – | – | – | – | – | – | – | O[C@H]1CC[C@H](Nc2nccc(-c3c[nH]c4ccccc34)n2)CC1 | – |
| 3300 | < 5.21 | 4 | 6.92 | 6.40 | – | – | – | – | – | – | – | O=C([C@H]1CC[C@H](Nc2nccc(-n3nnc4ccccc43)n2)CC1)N1CCCC1 | < 4.52 |
| 3100 | – | – | – | – | – | 37 | – | – | – | – | – | COc1cccc2c1cnn2-c1ccnc(N[C@H]2CC[C@H](O)CC2)n1 | – |
